“Also recorded” adds a separate entry of the source. Where two headings read alike, the source gives them in different places.
Tests used:
[1] = tested on: patients with newly diagnosed glioblastoma; assay type: in vivo, human
[2] = tested on: patients with newly diagnosed glioblastoma; assay: Phase II adverse events related to study drug; assay type: in vivo, human
[3] = tested on: autophagic vacuoles in peripheral blood mononuclear cells; assay: Electron microscopy scoring of autophagic vacuoles in PBMC; assay type: in vivo, human
Summary of the method: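 PBMC were fixed in 2% glutaraldehyde and held at 4 °C. Micrographs at 10,000–12,000× covered 20–25 mononuclear cells per sample, from multiple fields. Two blinded scorers counted AV by morphological criteria, excluding mitochondria-like structures, and their counts were averaged. A mixed-effects model used time (baseline, week 3, week 9) and a random subject effect.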

[4] = Population pharmacokinetics of HCQ in whole blood; assay type: in vivo, human
[5] = tested on: autophagic vacuoles in peripheral blood mononuclear cells; assay: PK-PD analysis; assay type: in vivo, human; conditions: at 9 wk
newly diagnosed GB = conditions: radiation and carmustine with or without CQ; cited from earlier work
[6] = tested on: newly diagnosed glioblastoma; conditions: phase III trial, RT plus concomitant and adjuvant TMZ; cited from earlier work
[7] = HCQ 800 mg/d with RT + TMZ, during chemoradiation
[8] = phase II, n = 76, HCQ + RT + TMZ

## CCN(CCO)CCCC(C)Nc1ccnc2cc(Cl)ccc12 (stereo not shown) [HCQ, hydroxychloroquine]
[1]; HCQ 200 mg/d with RT + TMZ
  dose-limiting toxicities (DLTs): no dose-limiting toxicities
[1]; HCQ 400 mg/d with RT + TMZ
  dose-limiting toxicities (DLTs): no dose-limiting toxicities; also recorded: no further DLTs were observed
[1]; HCQ 600 mg/d with RT + TMZ, 3 patients
  dose-limiting toxicities (DLTs): no DLTs
[1]; HCQ 800 mg/d with RT + TMZ
  dose-limiting toxicity: early and severe myelosuppression; also recorded: dose-limiting myelosuppression
  subjects with Grade 3 and 4 neutropenia and thrombocytopenia: 3/3
[1]; [7]
  patients with grade 4 neutropenia: 2/3
  patients with grade 4 thrombocytopenia: 3/3
[1]; HCQ 200 to 800 mg/d with RT + TMZ
  other grade 2 toxicities common to all dose levels: nausea, fatigue, constipation, and diarrhea
[1]; oral daily, in combination with RT and concurrent and adjuvant TMZ
  maximum tolerated dose (MTD) of HCQ: 600 mg/day
[2]; phase I and II patients, RT + TMZ + HCQ
  patients off treatment due to toxicity: 3%
[2]; [8]
  Abdominal pain, Grade 3: 1 (1) number of patients (%)
  Abdominal pain, Total (grade 3 and 4): 1 (1) number of patients (%)
  Alanine aminotransferase increased, Grade 3: 2 (3) number of patients (%)
  Alanine aminotransferase increased, Total (grade 3 and 4): 2 (3) number of patients (%)
  Blood bilirubin increased, Total (grade 3 and 4): 1 (1) number of patients (%)
  Constipation, Grade 4: 1 (1) number of patients (%)
  Constipation, Total (grade 3 and 4): 1 (1) number of patients (%)
  Eye disorders, Grade 3: 1 (1) number of patients (%)
  Eye disorders, Total (grade 3 and 4): 1 (1) number of patients (%)
  Fatigue, Grade 3: 1 (1) number of patients (%)
  Fatigue, Total (grade 3 and 4): 1 (1) number of patients (%)
  Neutrophil count decreased, Grade 3: 3 (4) number of patients (%)
[3]; all patients (n = 40), P = 0.041
  increase in mean autophagic vacuole count (mixed-effects model): 0.075 per wk
[3]; one patient, 800 mg HCQ cohort
  treatment-associated increase in AV diameter: 2.5 fold
  treatment-associated increase in AV perimeter: 10 fold
  treatment-associated increase in percent of cytoplasm involved by AV: 9 fold
[4]; HCQ 200 to 800 mg/d
  relationship of HCQ exposure / whole blood concentration to dose: dose-proportional relationship; also recorded: dose-proportional and sustained exposure
[4]; groups of patients receiving the same dose
  time-dependent trend of HCQ concentrations in whole blood: did not show a significant time-dependent trend
[4]; individual PK parameter estimates derived from the population model, range 0.97 to 1.25
  mean tlag (individual estimates): 1.06 h
[4]; individual PK parameter estimates derived from the population model, range 26 to 5483
  mean V/F (individual estimates): 483.96 L
[4]; individual PK parameter estimates derived from the population model, range 558 to 2208
  V2/F (individual estimates): 963 L
[5]
  PK-PD correlation in PBMC: not significant

## CCN(CC)CCCC(C)Nc1ccnc2cc(Cl)ccc12 (stereo not shown) [CQ, Chloroquine]
Newly diagnosed GB
  median overall survival: trend toward increased median overall survival

## Cn1nnc2c(C(N)=O)ncn2c1=O [TMZ, temozolomide]
[6]
  failure rate (death): 0.6 per person-year of follow-up

From paper PMC4203513 (Autophagy, 2014)
